Test results reported in ChEMBL document CHEMBL1138191, “Synthesis, pharmacological evaluation, and molecular modeling studies of novel peptidic CAAX analogues as farnesyl-protein-transferase inhibitors” (J Med Chem, 2006).
Activity calls are given as the source filed them. The rule behind the calls is not given here.

Tests used:
[1] = system: FRTL-5; experiment: Antiproliferative activity against FRTL5 cell line; format: functional, cell-based; details: Rattus norvegicus
Procedure, shortened: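 FRTL-5 rat thyroid cells were grown in Coon's modified Ham F12 with 5% calf serum plus six hormones, including TSH 1 × 10^-10 M. Cells were seeded at ~10% confluency and attached for 24 h. Compounds in DMSO were applied for 24 h at 37 °C in 5% CO2, then washed out, followed by 48 h culture. SRB read-out, %T/C; IC50 from dose/effect curve; vehicle controls.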

[2] = system: NIH3T3; experiment: Antiproliferative activity against NIH3T3 cell line; format: functional, cell-based; details: Mus musculus
Procedure, shortened: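 NIH3T3 fibroblasts were grown in DMEM with 10% calf serum and seeded at ~10% confluency with 24 h attachment. A range of compound concentrations in DMSO was applied for 24 h at 37 °C in 5% CO2, then washed off, followed by 48 h further incubation. Growth by sulforhodamine B; %T/C versus vehicle; IC50 from dose/effect curve.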

[3] = system: MCF10; experiment: Antiproliferative activity against MCF10 cell line; format: functional, cell-based; details: Homo sapiens
[4] = system: MCF7; experiment: Antiproliferative activity against MCF7 cell line; format: functional, cell-based; details: Homo sapiens
Procedure, shortened: (§1)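 Monolayers in RPMI-1640 with 10% FBS, seeded ~10% confluent and allowed 24 h recovery. Compounds in DMSO at varying concentrations for 24 h (37 °C, 5% CO2), then washout and 48 h further growth. Viability by sulforhodamine B; %T/C relative to vehicle-treated controls; 50% growth-inhibitory concentration taken from dose/effect curve.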

[5] = system: MDA-MB-231; experiment: Antiproliferative activity against MDA-MB-231 cell line; format: functional, cell-based; details: Homo sapiens; procedure, shortened: as §1
[6] = system: T47D; experiment: Antiproliferative activity against T47D cell line; format: functional, cell-based; details: Homo sapiens; procedure, shortened: as §1
[7] = system: LoVo; experiment: Antiproliferative activity against LoVo cell line; format: functional, cell-based; details: Homo sapiens; procedure, shortened: as §1
[8] = Inhibitory activity against farnesyl transferase

SMILES	IC50 [8]	IC50 [4]	IC50 [5]	IC50 [6]	IC50 [7]	Activity [1]	Activity [2]	Activity [3]	Activity [4]	Activity [5]	Activity [6]	Activity [7]
CSCC[C@H](NC(=O)[C@@H](Cc1cc(C)c(O)cc1C)NC(=O)[C@@H](NC(=O)[C@@H](N)CS)C(C)C)C(=O)O	10.5 µM	–	–	–	–	inactive	inactive	inactive	inactive	inactive	inactive	inactive
CSCC[C@H](NC(=O)[C@@H](Cc1cc(C)c(O)cc1C)NC(=O)[C@@H](NC(=O)[C@H](CS)NC=O)C(C)C)C(=O)O	10.2 µM	–	–	–	–	–	–	–	–	–	–	–
COC(=O)[C@H](CCSC)NC(=O)[C@H](Cc1ccc(O)c(C)c1C)NC(=O)[C@@H](NC(=O)[C@@H](N)CS)C(C)C	20.4 µM	65 µM	83 µM	90 µM	9.1 µM	–	–	–	–	–	–	–
CSCC[C@H](NC(=O)[C@@H](Cc1ccc(O)cc1C)NC(=O)[C@@H](NC(=O)[C@@H](N)CS)C(C)C)C(=O)O	11.4 µM	–	–	–	–	inactive	inactive	inactive	inactive	inactive	inactive	inactive
CSCC[C@H](NC(=O)[C@@H](Cc1ccc(O)c(C)c1C)NC(=O)[C@@H](NC(=O)[C@@H](N)CS)C(C)C)C(=O)O	4.3 µM	–	–	–	–	inactive	inactive	inactive	inactive	inactive	inactive	inactive
CSCC[C@H](NC(=O)[C@@H](Cc1ccc(C)cc1C)NC(=O)[C@@H](NC(=O)[C@@H](N)CS)C(C)C)C(=O)O	4.3 µM	–	–	–	–	inactive	inactive	inactive	inactive	inactive	inactive	inactive
CSCC[C@H](NC(=O)[C@H](Cc1ccc(O)c(C)c1C)NC(=O)[C@@H](NC(=O)[C@H](CS)NC=O)C(C)C)C(=O)O	10.3 µM	–	100 µM	100 µM	–	–	–	–	–	–	–	–
CSCC[C@H](NC(=O)[C@H](Cc1cc(C)c(O)cc1C)NC(=O)[C@@H](NC(=O)[C@H](CS)NC=O)C(C)C)C(=O)O	5.5 µM	–	–	–	–	–	–	–	–	–	–	–
COC(=O)[C@H](CCSC)NC(=O)[C@@H](Cc1ccc(O)c(C)c1C)NC(=O)[C@@H](NC(=O)[C@@H](N)CS)C(C)C	70.5 µM	–	–	–	–	inactive	inactive	inactive	inactive	inactive	inactive	inactive

Second part, led by results:

IC50 [8]	IC50 [4]	IC50 [5]	IC50 [6]	IC50 [7]	SMILES	Activity [1]	Activity [2]	Activity [3]	Activity [4]	Activity [5]	Activity [6]	Activity [7]
1 µM	–	–	–	–	CSCC[C@H](NC(=O)[C@H]1CC2CCCCC2N1C(=O)[C@@H](NC(=O)[C@@H](N)CS)C(C)C)C(=O)O (stereo not given in full)	inactive	inactive	inactive	inactive	inactive	inactive	inactive
0.1 µM	–	–	–	–	CSCC[C@H](NC(=O)[C@H](Cc1ccc(O)c(C)c1C)NC(=O)[C@@H](NC(=O)[C@@H](N)CS)C(C)C)C(=O)O	inactive	inactive	inactive	inactive	inactive	inactive	inactive
4.3 µM	–	–	–	–	CSCC[C@H](NC(=O)[C@H](Cc1ccc(O)cc1C)NC(=O)[C@@H](NC(=O)[C@@H](N)CS)C(C)C)C(=O)O	inactive	inactive	inactive	inactive	inactive	inactive	inactive
2.5 µM	–	–	–	–	CSCC[C@H](NC(=O)[C@H](Cc1cc(C)c(O)cc1C)NC(=O)[C@@H](NC(=O)[C@@H](N)CS)C(C)C)C(=O)O	inactive	inactive	inactive	inactive	inactive	inactive	inactive
2.2 µM	–	–	–	–	CSCC[C@H](NC(=O)[C@H](Cc1ccc(C)cc1C)NC(=O)[C@@H](NC(=O)[C@@H](N)CS)C(C)C)C(=O)O	inactive	inactive	inactive	inactive	inactive	inactive	inactive
